Activity calls are given as the source filed them. The rule behind the calls is not given here.
Experiments:
[1] = target: T1, Prostaglandin D2 receptor 2 (Homo sapiens, UniProt Q9Y5Y4); assay: Displacement of [3H]-PGD2 from CRTh2 receptor by scintillation proximity assay
T1 sequence (Q9Y5Y4 whole entry): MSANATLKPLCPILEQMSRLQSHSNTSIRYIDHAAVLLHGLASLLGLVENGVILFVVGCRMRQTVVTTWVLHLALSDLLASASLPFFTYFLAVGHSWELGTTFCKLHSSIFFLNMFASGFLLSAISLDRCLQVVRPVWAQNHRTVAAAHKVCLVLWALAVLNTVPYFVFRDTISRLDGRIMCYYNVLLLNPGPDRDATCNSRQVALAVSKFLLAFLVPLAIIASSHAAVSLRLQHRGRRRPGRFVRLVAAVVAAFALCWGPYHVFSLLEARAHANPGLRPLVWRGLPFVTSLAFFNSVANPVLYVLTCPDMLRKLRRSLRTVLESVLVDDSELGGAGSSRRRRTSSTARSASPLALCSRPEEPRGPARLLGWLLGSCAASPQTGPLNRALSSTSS

[2] = target: T1, Prostaglandin D2 receptor 2; assay: Antagonist activity at human CRTh2 receptor expressed in HEK cells assessed as inhibition of PGD2-induced calcium flux; type: functional, cell-based, HEK293
How it was run: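 PGD2-driven Ca2+ flux in HEK cells transfected with human CRTh2, read as antagonism of the response.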

[3] = Intrinsic clearance in rat hepatocytes assessed per 1 x 10^6 cells
[4] = Intrinsic clearance in human liver microsomes
[5] = Lipophilicity, log D of the compound at pH 7.4; details: buffer
[6] = target: T2, Prostaglandin D2 receptor 2 (Homo sapiens) (UniProt Q9Y5Y4); assay: Partial agonist activity at human CRTh2 receptor expressed in HEK cells assessed as stimulation of calcium flux; type: functional, cell-based; details: HEK293
T2 sequence (whole entry): T1 sequence (Q9Y5Y4 whole entry)

[7] = target: T2, Prostaglandin D2 receptor 2 (Homo sapiens); assay: Displacement of [3H]-PGD2 from CRTh2 receptor at 10 uM by scintillation proximity assay
How it was run: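 Scintillation proximity binding with [3H]-PGD2 as radioligand; reported values are means of more than 2 measurements.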

[8] = target: T2, Prostaglandin D2 receptor 2 (Homo sapiens); details: HEK293, 10 uM

Row | Compound | IC50 [1] [nM] | hepatocyte CLint [3] [µL/min/1e6 cells] | microsomal CLint ([4]; liver microsomes) [µL/min/mg] | also measured
1 | Cc1ccc(OCC(=O)O)c(-c2ccccc2)c1 | 794 | < 3 | 12 | IC50 [2]: 708 nM
2 | O=C(O)COc1ccc([N+](=O)[O-])cc1-c1ccccc1 | 251 |  |  | IC50 [2]: 178 nM
3 | CCS(=O)(=O)c1cccc(-c2cc(C(F)(F)F)ccc2OCC(=O)O)c1 | 56 | < 3 | 12 | 
4 | CCN(CC)S(=O)(=O)c1ccc(-c2cc(C(F)(F)F)ccc2OCC(=O)O)cc1 | 1.3 | 18 | 9 | logD [5]: 0.7
5 | O=C(O)COc1ccc(C(F)(F)F)cc1-c1ccc2c(c1)CCS2(=O)=O | 126 | 13 | 6 | 
6 | CS(=O)(=O)c1ccc(OCC(=O)O)c(-c2ccccc2)c1 | 541 | 6 | < 3 | Activity [6]: Active
7 | C[C@@H](Oc1ccc(C(F)(F)F)cc1-c1cccc(C#N)c1)C(=O)O | 0.6 | < 5 | < 3 | 
8 | CCS(=O)(=O)c1ccc(-c2cc(Cl)ccc2OCC(=O)O)c(Cl)c1 | 1.5 | < 3 | 7 | 
9 | CCS(=O)(=O)c1ccc(-c2cc(C(F)(F)F)ccc2O[C@H](C)C(=O)O)c(Cl)c1 | 0.6 | < 3 | < 3 | logD [5]: 0
10 | CCC(Oc1ccc(C(F)(F)F)cc1-c1ccc(S(=O)(=O)CC)cc1C)C(=O)O (centres undefined) | 178 |  |  | logD [5]: 0.3
11 | CCS(=O)(=O)c1ccc(-c2cc(Cl)ccc2OCC(=O)O)c(F)c1 | 7.9 | 4 |  | microsomal CLint ([4]; microsomes): < 3 µL/min/mg
12 | CCS(=O)(=O)c1ccc(-c2cc(C(F)(F)F)ccc2CCC(=O)O)c(C)c1 | 2.5 | 25 | < 4 | 
13 | Cc1ccc(C#N)cc1-c1cc(C(F)(F)F)ccc1OCC(=O)O | 0.2 | < 3 |  | logD [5]: 0.2; microsomal CLint ([4]; microsomes): < 3 µL/min/mg
14 | CN(c1ccc(-c2cc(F)ccc2OCC(=O)O)c(Cl)c1)S(C)(=O)=O | 2.2 |  |  | 
15 | CCS(=O)(=O)c1ccc(-c2cc(Cl)ccc2OCC(=O)O)c(C)c1 | 4.1 |  |  | 
16 | CCS(=O)(=O)c1ccc(-c2cc(C(F)(F)F)ccc2OCC(N)=O)c(C)c1 | 5650 | 29 | < 3 | logD [5]: 2.8
17 | O=C(O)COc1ccc(Br)cc1-c1ccccc1 | 316 | 7 | < 3 | IC50 [2]: 158 nM
18 | CS(=O)(=O)c1ccc(-c2cc(Cl)ccc2OCC(=O)O)c(Cl)c1 | 0.6 | 5 | 10 | 
19 | O=C(O)COc1ccc(C(F)(F)F)cc1-c1ccc(Cl)cc1 | 50 | < 3 | 11 | logD [5]: 0.9
20 | CN(c1ccc(-c2cc(C(F)(F)F)ccc2OCC(=O)O)c(Cl)c1)S(C)(=O)=O | 0.1 |  |  | 
21 | CCSc1ccc(-c2cc(C(F)(F)F)ccc2OCC(=O)O)cc1 | 8.9 |  |  | 
22 | O=C(O)COc1ccc(Cl)cc1-c1ccccc1 | 251 |  |  | 

Row | Compound | IC50 [1] [nM] | hepatocyte CLint [3] [µL/min/1e6 cells] | microsomal CLint ([4]; liver microsomes) [µL/min/mg] | also measured
23 | Cc1cc(N(C)S(C)(=O)=O)ccc1-c1cc(C(F)(F)F)ccc1OCC(=O)O | 0.4 | < 3 | < 3 | 
24 | CCS(=O)(=O)c1ccc(-c2cc(C(F)(F)F)ccc2OCC(=O)O)c(Cl)c1 | 0.3 | < 5 | < 3 | 
25 | O=C(O)COc1ccccc1-c1ccccc1 |  |  |  | inhibition [7]: 41%
26 | CCS(=O)(=O)c1ccc(-c2cc(C(F)(F)F)ccc2OCc2nnn[nH]2)c(C)c1 | 891 |  |  | 
27 | CCc1ccc(OCC(=O)O)c(-c2ccc(S(C)(=O)=O)cc2)c1 |  | 13 |  | microsomal CLint ([4]; microsomes): < 3 µL/min/mg
28 | CCS(=O)(=O)c1ccc(-c2cc(C(F)(F)F)ccc2O[C@@H](C)C(=O)O)c(C)c1 | 355 | 10 |  | 
29 | CS(=O)(=O)c1ccc(-c2cc(C(F)(F)F)ccc2OCC(=O)O)c(Cl)c1 | 0.2 |  |  | 
30 | CCS(=O)(=O)c1ccc(-c2cc(C(F)(F)F)ccc2O[C@H](C)C(=O)O)c(C)c1 | 1.6 | 23 | < 3 | 
31 | O=C(O)COc1ccc(C(F)(F)F)cc1-c1ccccc1-c1ccccc1 | 2 | 20 |  | logD [5]: 1.4; microsomal CLint ([4]; microsomes): < 3 µL/min/mg
32 | N#Cc1ccc(-c2cc(C(F)(F)F)ccc2OCC(=O)O)cc1 | 126 |  |  | 
33 | CCS(=O)(=O)c1ccc(-c2cc(Cl)ccc2OCC(=O)O)c(C(F)(F)F)c1 | 293 |  |  | 
34 | CCS(=O)(=O)c1ccc(-c2cc(Cl)ccc2OCC(=O)O)cc1 | 19 | < 3 | 7 | 
35 | COc1ccc(-c2cc(C(F)(F)F)ccc2OCC(=O)O)cc1 | 251 | 47 | 12 | logD [5]: 0.3
36 | Nc1ccc(OCC(=O)O)c(-c2ccccc2)c1 | 8910 | 64 | < 3 | inhibition [8]: 17%
37 | CCCCOc1ccccc1-c1cc(C(F)(F)F)ccc1OCC(=O)O | 10 | 9 | 6 | 
38 | CN(c1ccc(-c2cc(C(F)(F)F)ccc2OCC(=O)O)cc1)S(C)(=O)=O | 0.8 | < 3 | 13 | 
39 | CCS(=O)(=O)c1ccc(-c2cc(C(F)(F)F)ccc2OC(C)(C)C(=O)O)c(C)c1 | 3980 |  |  | 
40 | N#Cc1cccc(-c2cc(C(F)(F)F)ccc2OCC(=O)O)c1 | < 0.4 | < 3 | < 3 | logD [5]: 0.1
41 | N#Cc1ccc(OCC(=O)O)c(-c2ccccc2)c1 | 355 | < 3 | 6 | IC50 [2]: 251 nM
42 | O=C(O)COc1ccc(-c2nccs2)cc1-c1ccccc1 | 1780 |  |  | IC50 [2]: 501 nM
43 | CS(=O)(=O)c1ccc(-c2cc(C(F)(F)F)ccc2OCC(=O)O)cc1 | 36 | < 3 | < 3 | Activity [6]: Active
44 | N#Cc1ccc(F)c(-c2cc(C(F)(F)F)ccc2OCC(=O)O)c1 | 0.2 | < 3 |  | microsomal CLint ([4]; microsomes): < 4 µL/min/mg

From ChEMBL document CHEMBL1777748 (Bioorg Med Chem Lett, 2011)
